Reference: ChEMBL document CHEMBL3085638, “Synthesis of novel ciprofloxacin analogues and evaluation of their anti-proliferative effect on human cancer cell lines” (2013)
Calls of active or inactive are those of the source. The calls are words filed in the database; no cut-off is given here.

Experiments:
CCRF-CEM [1] = experiment: Antiproliferative activity against human CCRF-CEM cells assessed as cell viability at 50 uM after 24 hrs by CellTiter assay relative to DMSO control; type: functional; details: read-out: Activity
CCRF-CEM [2] = experiment: Antiproliferative activity against human CCRF-CEM cells assessed as cell viability at 50 uM by CellTiter assay relative to DMSO control; type: functional, cell-based
CCRF-CEM [3] = experiment: Antiproliferative activity against human CCRF-CEM cells assessed as cell viability at 50 uM after 72 hrs by CellTiter assay relative to DMSO control; type: functional; details: read-out: Activity
Outline: (§1)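 ATCC-derived cells kept in EMEM with 10% FBS and 1% penicillin/streptomycin at 37 °C under 5% CO2. At 75–80% confluency, 5000 cells/well were seeded, then after 72 h exposed to 50 µM compound in triplicate for 72 h. CellTiter 96 AQueous One reagent was added for 1 h at 37 °C and formazan A490 read, with cell-free medium plus reagent as blank. Results are % of untreated control.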

HCT-116 [4] = experiment: Antiproliferative activity against human HCT116 cells assessed as cell viability at 50 uM after 72 hrs by CellTiter assay relative to DMSO control; type: functional; details: HCT-116, 72 h, read-out: Activity; outline: as §1
CCRF-CEM [5] = experiment: Antiproliferative activity against human CCRF-CEM cells assessed as cell viability at 50 uM after 48 hrs by CellTiter assay relative to DMSO control; type: functional; details: read-out: Activity
CCRF-CEM [6] = experiment: Antiproliferative activity against human CCRF-CEM cells assessed as cell viability at 50 uM after 96 hrs by CellTiter assay relative to DMSO control; type: functional; details: read-out: Activity
MDA-MB-468 [7] = experiment: Antiproliferative activity against human MDA-MB-468 cells assessed as cell viability at 50 uM after 72 hrs by CellTiter assay relative to DMSO control; type: functional; details: MDA-MB-468, 72 h, read-out: Activity; outline: as §1
CCRF-CEM [8] = experiment: Antiproliferative activity against human CCRF-CEM cells assessed as cell viability at 10 uM after 72 hrs by CellTiter assay; type: functional, cell-based
Outline: (§2)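 Doxorubicin was the positive control at 10 µM. ATCC cells were grown in EMEM with 10% FBS and 1% penicillin/streptomycin at 37 °C under 5% CO2, seeded at 5000 cells/well, and treated 72 h after seeding for a 72 h exposure. Viability was read by CellTiter 96 AQueous One reagent (1 h, 37 °C) as A490, minus a cell-free blank, and expressed as % of untreated control.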

MDA-MB-468 [9] = experiment: Antiproliferative activity against human MDA-MB-468 cells assessed as cell viability at 10 uM after 72 hrs by CellTiter assay; type: functional, cell-based; outline: as §2
HCT-116 [10] = experiment: Antiproliferative activity against human HCT116 cells assessed as cell viability at 10 uM after 72 hrs by CellTiter assay; type: functional, cell-based; outline: as §2

## O=C(O)c1cn(C2CC2)c2cc(N3CCN(C(=O)CN4CCN(C(c5ccc(F)cc5)c5ccc(F)cc5)CC4)CC3)c(F)cc2c1=O
CCRF-CEM [1]
  viability at 50 µM: 19%
CCRF-CEM [2]; TDE = time-dependent effect
  Activity: tde
CCRF-CEM [3]
  viability at 50 µM: 38%
HCT-116 [4]
  viability at 50 µM: 35%
CCRF-CEM [5]
  viability at 50 µM: 27%
CCRF-CEM [6]
  viability at 50 µM: 43%
MDA-MB-468 [7]
  viability at 50 µM: 35%

## O=C(O)c1cn(C2CC2)c2cc(N3CCNCC3)c(F)cc2c1=O
CCRF-CEM [2]
  Activity: Active

## O=C(O)c1cn(C2CC2)c2cc(N3CCN(C(=O)CN4CCN(C(c5ccccc5)c5ccccc5)CC4)CC3)c(F)cc2c1=O
MDA-MB-468 [7]
  viability at 50 µM: ≤ 35%

## COc1cccc2c1C(=O)c1c(O)c3c(c(O)c1C2=O)C[C@@](O)(C(=O)CO)C[C@@H]3O[C@H]1C[C@H](N)[C@H](O)[C@H](C)O1
CCRF-CEM [8]
  Activity: Active
MDA-MB-468 [9]
  Activity: Active
HCT-116 [10]
  Activity: Active

## O=C(O)c1cn(C2CC2)c2cc(N3CCN(C(=O)CN4CCN(c5ccc(F)c(F)c5)CC4)CC3)c(F)cc2c1=O
CCRF-CEM [3]
  viability at 50 µM: 35%
HCT-116 [4]
  viability at 50 µM: 35%
MDA-MB-468 [7]
  viability at 50 µM: 35%
